Results on two molecules are retold here after ChEMBL document CHEMBL4330069, “Boosting the efficacy of anti-MRSA β-lactam antibiotics via an easily accessible, non-cytotoxic and orally bioavailable FtsZ inhibitor” (Eur J Med Chem, 2019).

Values after ≈ are worked out from the molar mass of the structure shown. Active and inactive are the calls of the source. No cut-off for these calls is given here.

The target in assay [1] is T1, Cell division protein FtsZ (Staphylococcus aureus) (UniProt P0A031).
T1 sequence (whole entry): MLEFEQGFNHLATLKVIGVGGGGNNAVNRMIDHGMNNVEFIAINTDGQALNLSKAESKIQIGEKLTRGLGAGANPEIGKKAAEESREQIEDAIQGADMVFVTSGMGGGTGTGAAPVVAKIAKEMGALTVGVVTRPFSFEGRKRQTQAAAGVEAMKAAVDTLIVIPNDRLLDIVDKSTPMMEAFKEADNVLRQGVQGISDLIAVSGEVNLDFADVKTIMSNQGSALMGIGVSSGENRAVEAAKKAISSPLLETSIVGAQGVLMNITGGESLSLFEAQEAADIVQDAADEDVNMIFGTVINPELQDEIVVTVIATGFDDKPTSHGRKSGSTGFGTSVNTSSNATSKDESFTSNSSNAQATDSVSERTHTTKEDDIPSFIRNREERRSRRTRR
Kind of assay: Inhibition of Staphylococcus aureus N-terminal 6His-tagged FtsZ GTPase expressed in Escherichia coli BL21 (DE3) at 30 uM relative to control.

A short description of assay [2]: Selective index, ratio of IC50 for mouse L929 cells to MIC for Staphylococcus aureus ATCC 29213. In short, it runs like this:
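Selectivity index calculated as L929 IC50 (μM) divided by S. aureus MIC (μM).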

The target in assay [3] is T1, Cell division protein FtsZ (Staphylococcus aureus). The experiment in a line: Inhibition of Staphylococcus aureus N-terminal 6His-tagged FtsZ polymerization expressed in Escherichia coli BL21 (DE3) at 100 uM relative to control. In outline:
(§1)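 Purified S. aureus FtsZ polymerization with GTP, followed as light scattering (absorbance 600 nm) over time. Compound was tested at 12.5–100 µM against a 1% DMSO vehicle, and inhibition was read at 500 s. Triplicate.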

Assay [4] relates to L929. The experiment in a line: Cytotoxicity against mouse L929 cells by MTS assay. The assay is classed as cell-based. In short, it runs like this:
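MTS assay on L929 mouse fibroblasts; IC50 reported as the average of three independent measurements.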
Background: Formazan colour is commonly taken as a measure of viable cells.

In assay [5] the test system is Staphylococcus aureus. Kind of assay: Synergistic bactericidal activity against Staphylococcus aureus ATCC BAA-41 at 1 to 16 times MIC in presence of methicillin up to 24 hrs by time kill assay. Format: functional, organism-based. In short, it runs like this: (§2)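 Colony of strain grown 16 h in CA-MH broth at 37 °C with shaking, diluted 100-fold and grown to mid-log (OD595 0.8), then set at 5×10^5 CFU/mL. […] Sampled at 0, 2.5, 5, 7.5, 21, 24 h, diluted and plated on drug-free CA-MH agar, 24 h at 37 °C; triplicates.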

Assay [6] deals with Staphylococcus aureus. Kind of assay: Synergistic antibacterial activity against Staphylococcus aureus ATCC BAA-41 at 1 to 16 times MIC in presence of methicillin after 21 hrs by time kill assay. Format: functional, organism-based. In short, it runs like this: as §2
Assay [7] has as its target T1, Cell division protein FtsZ (Staphylococcus aureus). The experiment in a line: Inhibition of Staphylococcus aureus N-terminal 6His-tagged FtsZ GTPase expressed in Escherichia coli BL21 (DE3) at 100 uM relative to control.
Assay [8] deals with Staphylococcus aureus. The experiment in a line: Antibacterial activity against Staphylococcus aureus ATCC 29213 by broth microdilution assay. The assay is classed as functional. In outline: (§3)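 Broth microdilution per CLSI guidelines; compounds dissolved in DMSO; single agents tested; growth inhibition read by eye; run in duplicate (table footnote states at least triplicates).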
A general note: Broth dilution looks for growth in wells or tubes with falling amounts of substance.

In assay [9] the test system is Staphylococcus aureus. Kind of assay: Antibacterial activity against Staphylococcus aureus ATCC BAA-41 at […] after 24 hrs by time kill assay. The assay is classed as functional, organism-based. In short, it runs like this: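 Time-kill assay. S. aureus BAA-41 was grown in CA-MH broth to mid-log phase (OD595 0.8), then diluted to 5×10^5 CFU/mL. […] Samples were taken at 0–24 h and plated on drug-free CA-MH agar for 24 h. Triplicates.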

Assay [10] deals with Staphylococcus aureus. The experiment in a line: Bactericidal activity against Staphylococcus aureus ATCC BAA-41 assessed as log reduction in bacterial growth at 2 to 4 times MIC up to 7 hrs by time kill assay. The assay is classed as functional. In outline: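 Mid-log S. aureus BAA-41 culture (OD595 0.8) diluted to 5×10^5 CFU/mL in CA-MH broth. […] Incubated at 37 °C with shaking at 250 rpm, sampled at 0, 2.5, 5, 7.5, 21 and 24 h, and plated on drug-free CA-MH agar for 24 h at 37 °C to count viable cells; triplicates.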

Assay [11] deals with Escherichia coli. The experiment in a line: Antibacterial activity against Escherichia coli ATCC 25922 by broth microdilution assay. The assay is classed as functional. In short, it runs like this: as §3
Assay [12] deals with T1, Cell division protein FtsZ (Staphylococcus aureus). Kind of assay: Inhibition of Staphylococcus aureus N-terminal 6His-tagged FtsZ GTPase expressed in Escherichia coli BL21 (DE3) at 50 uM relative to control.
Assay [13] shares this target. The experiment in a line: Inhibition of Staphylococcus aureus N-terminal 6His-tagged FtsZ polymerization expressed in Escherichia coli BL21 (DE3) assessed as short strands at 100 uM in presence of GTP by TEM analysis. In outline:
(§4)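 Purified S. aureus FtsZ was incubated with GTP and compound at 0, 50 or 100 µM. Filaments were then imaged by transmission electron microscopy.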

The target is the same in assay [14]. Kind of assay: Inhibition of Staphylococcus aureus N-terminal 6His-tagged FtsZ polymerization expressed in Escherichia coli BL21 (DE3) at 25 uM relative to control. In outline: as §1
The target is the same in assay [15]. The experiment in a line: Inhibition of Staphylococcus aureus N-terminal 6His-tagged FtsZ polymerization expressed in Escherichia coli BL21 (DE3) assessed as thin strands at 100 uM in presence of GTP by TEM analysis. In short, it runs like this: as §4
For assay [16] the target is unchanged. Kind of assay: Inhibition of Staphylococcus aureus N-terminal 6His-tagged FtsZ polymerization expressed in Escherichia coli BL21 (DE3) assessed as reduction in filament formation in presence of GTP by TEM analysis. In outline:
as §4

The target is the same in assay [17]. The experiment in a line: Inhibition of Staphylococcus aureus N-terminal 6His-tagged FtsZ polymerization expressed in Escherichia coli BL21 (DE3) assessed as single strands at 100 uM in presence of GTP by TEM analysis. In outline:
as §4

Assay [18] shares this target. The experiment in a line: Inhibition of Staphylococcus aureus N-terminal 6His-tagged FtsZ polymerization expressed in Escherichia coli BL21 (DE3). In outline: as §1
For assay [19] the target is unchanged. The experiment in a line: Inhibition of Staphylococcus aureus N-terminal 6His-tagged FtsZ polymerization expressed in Escherichia coli BL21 (DE3) assessed as reduced strands at 100 uM in presence of GTP by TEM analysis. In outline: as §4
Assay [20] shares this target. Kind of assay: Inhibition of Staphylococcus aureus N-terminal 6His-tagged FtsZ GTPase expressed in Escherichia coli BL21 (DE3) at 100 uM.
Assay [21] has the same target. Kind of assay: Inhibition of Staphylococcus aureus N-terminal 6His-tagged FtsZ polymerization expressed in Escherichia coli BL21 (DE3) at 50 uM relative to control. In short, it runs like this: as §1

On to `NC(=O)c1c(F)ccc(OCc2nc3cc(Cl)cnc3s2)c1F`, for which the figures for the inhibition in [1], in assay [7] and in assay [12] were -47%, -15% and -29%, respectively. For the same molecule, the “Selectivity Index” value in [2] is more than 63. In assay [3], the inhibition (in general, the drop in the measured response relative to a control, in per cent) is “Active”. In [4], the IC50 – broadly, the concentration that inhibits the measured activity by half – was more than 100 µM. Moreover, the result in assay [5], in [6] and in assay [9] was Active. Also, the figures for the minimal inhibitory concentration (MIC) in [8] and in [11] were 1.6 µM (≈ 0.569 µg/mL) and more than 64 µg/mL, respectively. The log(activity) in assay [10] was more than 4.
Take `CCCCCCCCCNc1ccc(F)c(C(N)=O)c1F`: the inhibition result in assay [13], in assay [15], in assay [17] and in assay [19] was “Active” throughout. Besides, the inhibition was 47% in assay [3]; 34% in assay [14]; “Dose-dependent effect” in assay [16]; “Dose-dependent effect” in assay [18]; 39% in assay [21]. Further, the outcome in [5] and in assay [6] was Active. In addition, the outcome in assay [9] was inactive. The inhibition entry in [20] was “inactive”.
